Measurements as given in ChEMBL document CHEMBL1811874, “The effect of sulfonate leaving groups on the hypoxia-selective toxicity of nitro analogs of the duocarmycins” (Bioorg Med Chem, 2011).
≈ marks a conversion by molar mass, not a printed value. Each block holds one compound with its values, some of them ahead of it.

Legend:
[1] = Solubility in alphaMEM culture medium containing 5% FCS at 22 degC; format: physicochemical
Method in brief: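 Solubility was measured in αMEM with 5% FCS, equilibrated with 5% CO₂/air, at 22 °C.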

[2] = system: SK-OV-3; assay: Cytotoxicity against human SKOV3 cells assessed as reduction of cell density incubated for 4 hrs in oxic (aerobic) condition measured 5 days post dose by SRB assay; format: functional, cell-based
Method in brief: (§1)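 Log-phase monolayers given a 4 h drug exposure under aerobic (20% O₂) or anoxic (<20 ppm O₂) conditions. Cells were then stained with sulforhodamine B 5 days later. IC50 was interpolated as the concentration that cut cell density to 50% of same-plate controls. Values are means of two to seven experiments.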

[3] = system: SK-OV-3; assay: Cytotoxicity against human SKOV3 cells assessed as reduction of cell density incubated for 4 hrs in hypoxic (anoxic) condition measured 5 days post dose by SRB assay; format: functional, cell-based; method in brief: as §1
[4] = system: SK-OV-3; assay: Hypoxic cytotoxicity ratio, ratio of IC50 for human SKOV3 cells in oxic (aerobic) condition to IC50 for human SKOV3 cells in hypoxic (anoxic) conditions; format: functional
Method in brief: (§2)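 HCR was calculated as IC50(oxic)/IC50(hypoxic) after 4 h drug exposure at 20% O₂ or <20 ppm O₂, with SRB read-out 5 days later.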

[5] = system: HT-29; assay: Cytotoxicity against human HT-29 cells assessed as reduction of cell density incubated for 4 hrs in oxic (aerobic) condition measured 5 days post dose by SRB assay; format: functional, cell-based; method in brief: as §1
[6] = system: HT-29; assay: Cytotoxicity against human HT-29 cells assessed as reduction of cell density incubated for 4 hrs in hypoxic (anoxic) condition measured 5 days post dose by SRB assay; format: functional, cell-based; method in brief: as §1
[7] = system: HT-29; assay: Hypoxic cytotoxicity ratio, ratio of IC50 for human HT-29 cells in oxic (aerobic) condition to IC50 for human HT-29 cells in hypoxic (anoxic) conditions; format: functional; method in brief: as §2
[8] = system: CHO-AA8; assay: Cytotoxicity against chinese hamster ovary AA8 cells incubated for 4 hrs; format: functional, cell-based; settings: Cricetulus griseus, CHO-AA8, 4 h
[9] = system: EMT6; assay: Cytotoxicity against mouse EMT6 cells; format: functional, cell-based
[10] = system: SK-OV-3; assay: Cytotoxicity against human SKOV3 cells; format: functional, cell-based
Method in brief: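 Log-phase SKOV3 ovarian carcinoma monolayers were exposed to drug for 4 h under aerobic (20% O₂) or anoxic (<20 ppm O₂) conditions, then stained with sulforhodamine B 5 days later. IC50 was interpolated as the concentration that cut cell density to 50% of same-plate controls, given as mean ± SEM of 2–7 experiments. HCR is IC50(oxic)/IC50(hypoxic), taken as means of intraexperiment ratios.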

solubility [1]: 91 µM (≈ 57.2 µg/mL)
SMILES: CN(C)CCOc1ccc2[nH]c(C(=O)N3CC(COS(=O)(=O)Cc4ccccc4)c4c3cc([N+](=O)[O-])c3ccccc43)cc2c1 (stereo not drawn)
IC50 [2]: 270 nM
IC50 [3]: 150 nM
Ratio IC50 [4]: 1.8
IC50 [5]: 240 nM
IC50 [6]: 80 nM
Ratio IC50 [7]: 4

solubility [1]: 22 µM (≈ 9.59 µg/mL)
SMILES: Nc1cc2c(c3ccccc13)C(CCl)CN2C(=O)c1cc2cc(OCCO)ccc2[nH]1 (stereo not drawn)
IC50 [2]: 3.3 nM
IC50 [3]: 4.2 nM
Ratio IC50 [4]: 0.8

solubility [1]: 46 µM (≈ 27.7 µg/mL)
SMILES: O=C(c1cc2cc(OCCO)ccc2[nH]1)N1CC(COS(=O)(=O)Cc2ccccc2)c2c1cc([N+](=O)[O-])c1ccccc21 (stereo not drawn)
IC50 [2]: 1200 nM
IC50 [3]: 210 nM
Ratio IC50 [4]: 7.1
IC50 [5]: 1800 nM
IC50 [6]: 660 nM
Ratio IC50 [7]: 2.4

solubility [1]: 22 µM (≈ 13.7 µg/mL)
SMILES: CN(C)CCOc1ccc2[nH]c(C(=O)N3CC(COS(=O)(=O)C4CCCCC4)c4c3cc([N+](=O)[O-])c3ccccc43)cc2c1 (stereo not drawn)
IC50 [2]: 470 nM
IC50 [3]: 300 nM
Ratio IC50 [4]: 1.5
IC50 [5]: 410 nM
IC50 [6]: 200 nM
Ratio IC50 [7]: 2.3

SMILES: COc1cc2cc(C(=O)N3CC(CCl)c4c3cc(N)c3ccccc43)[nH]c2c(OC)c1OC (stereo not drawn)
IC50 [8]: < 1 nM
IC50 [9]: 0.4 nM
IC50 [10]: 1.2 nM

SMILES: COc1ccc2[nH]c(C(=O)N3CC(CCl)c4c3cc([N+](=O)[O-])c3ccccc43)cc2c1 (stereo not drawn)
solubility [1]: 38 µM (≈ 16.6 µg/mL)
IC50 [2]: 4800 nM
IC50 [3]: 1540 nM
Ratio IC50 [4]: 3.1
IC50 [5]: 9700 nM
IC50 [6]: 1300 nM
Ratio IC50 [7]: 7.4

solubility [1]: 29 µM (≈ 17.4 µg/mL)
SMILES: Cc1ccc(S(=O)(=O)OCC2CN(C(=O)c3cc4cc(OCCO)ccc4[nH]3)c3cc([N+](=O)[O-])c4ccccc4c32)cc1 (stereo not drawn)
IC50 [2]: 3000 nM
IC50 [3]: 770 nM
Ratio IC50 [4]: 2.8
IC50 [5]: 3300 nM
IC50 [6]: 2700 nM
Ratio IC50 [7]: 0.81

solubility [1]: 89 µM (≈ 56.2 µg/mL)
SMILES: COc1cc2cc(C(=O)N3CC(COS(=O)(=O)c4ccc(C)cc4)c4c3cc([N+](=O)[O-])c3ccccc43)[nH]c2c(OC)c1OC (stereo not drawn)
IC50 [2]: 8800 nM
IC50 [3]: 220 nM
Ratio IC50 [4]: 72
IC50 [5]: 12000 nM
IC50 [6]: 470 nM
Ratio IC50 [7]: 28

solubility [1]: 12 µM (≈ 6.86 µg/mL)
SMILES: COc1ccc2[nH]c(C(=O)N3CC(COS(=O)(=O)c4ccc(C)cc4)c4c3cc([N+](=O)[O-])c3ccccc43)cc2c1 (stereo not drawn)
IC50 [2]: 11000 nM
IC50 [3]: 380 nM
Ratio IC50 [4]: 34
IC50 [5]: 6500 nM
IC50 [6]: 700 nM
Ratio IC50 [7]: 7.9

solubility [1]: 35 µM (≈ 20.1 µg/mL)
SMILES: COc1ccc(/C=C/C(=O)N2CC(COS(=O)(=O)Cc3ccccc3)c3c2cc([N+](=O)[O-])c2ccccc32)cc1O (stereo not drawn)
IC50 [2]: 570 nM
IC50 [3]: 160 nM
Ratio IC50 [4]: 3.9
IC50 [5]: 1000 nM
IC50 [6]: 1000 nM
Ratio IC50 [7]: 1.1
